Bioassay records deposited in PubChem BioAssay by several laboratories.
Shown are actives, neighbours in structure and some others; about 2.6% of the full set was active somewhere.
SENP6 block: SENP6 protease inhibition; inhibition, % at 10 µM; 330,000 tested, 1.8% active; AID 2599; Recombinant SENP6 catalytic domain, aminoluciferin luminescence; Q9GZR1;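 active means inhibition above about 50% at the single tested dose, limit read from the data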
Target sequence (Q9GZR1 628-1112 limits assumed): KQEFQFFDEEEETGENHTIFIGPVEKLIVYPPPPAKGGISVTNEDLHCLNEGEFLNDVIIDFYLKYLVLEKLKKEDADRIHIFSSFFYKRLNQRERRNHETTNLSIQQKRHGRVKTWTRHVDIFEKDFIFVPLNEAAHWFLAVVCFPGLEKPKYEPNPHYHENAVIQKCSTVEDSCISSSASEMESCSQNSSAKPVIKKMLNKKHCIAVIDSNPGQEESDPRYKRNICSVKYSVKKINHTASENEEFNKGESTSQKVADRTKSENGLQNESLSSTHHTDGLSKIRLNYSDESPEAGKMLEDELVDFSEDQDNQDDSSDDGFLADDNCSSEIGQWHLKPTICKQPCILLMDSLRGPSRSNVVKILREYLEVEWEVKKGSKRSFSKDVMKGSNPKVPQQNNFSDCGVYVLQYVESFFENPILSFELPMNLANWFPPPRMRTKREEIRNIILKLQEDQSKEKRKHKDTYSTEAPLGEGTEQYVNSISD
SENP8 block-1: blocks human SENP8 cleavage of Nedd8 substrate; Q96LD8; recombinant SENP8, Nedd8 substrate fluorescence; inhibition, % at 20 µM; 360,000 tested, 0.64% active; in the data active means inhibition mostly above about 40%, no sharp cut-off; inactive means mostly below about 27%
SENP1 FRET inh: SENP1 (human) catalytic domain inhibition | Q9P0U3 | recombinant SENP1 catalytic domain, CyPet-SUMO1-YPet FRET cleavage | inhibition, % at 10 µM | 360,000 tested, 0.21% active | AID 624204;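 active means inhibition at least 30% at 10 µM, raw YFP signal under a set limit, fluorescence ratio 0.5 to 1.5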
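material = recombinant human SENP1 catalytic domain, His6-tagged | quantity = 20 pM enzyme | reagent = 25 nM SUMO1 FRET substrate | compound dosing = 10 µM single point, 0.5% DMSO | timing = 50 min enzyme reaction, room temperature, light-protected | detection = FRET, CFP and YFP emission | control set = no-enzyme low, enzyme-DMSO high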
SENP7 block: SENP7 protease inhibition; inhibition, % at 5 µM; 330,000 tested, 1.5% active; Q9BQF6; recombinant SENP7, Z-RLRGG-aminoluciferin luminescence, 40 min;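 active means inhibition above about 50% at the single test dose, limit read from the data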
Platelet DG rel: modulates dense granule release in human platelets. human platelet-rich plasma, SFLLRN dense granule ATP release, luminescence. inhibition, %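 (compounds screened at 7.5 µM in platelet-rich plasma)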. 300,000 tested, 0.22% active;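 active means mean replicate score, as percent of positive control, at or above 50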
SENP8 block-2: blocks the human protease SENP8. purified SENP8, Z-RLRGG-aminoluciferin cleavage, luminescence. 330,000 tested, 1.2% active. Q96LD8. inhibition, % at 10 µM; in the data active means inhibition above about 50%
SENP8 conf: confirmation of human SENP8 protease inhibitors | shares compounds with SENP7 block | Recombinant SENP8, Z-RLRGG-aminoluciferin luminescence, 60 min | inhibition, % at 12.5 µM | 6,200 tested, 40% active;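 active means mean inhibition across replicates above about 50%, limit read from the data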
SENP6 conf: human SENP6 inhibition, confirmed | shares compounds with SENP7 block | recombinant SENP6, Z-RLRGG-aminoluciferin luminescence | inhibition, % at 12.5 µM | 6,200 tested, 58% active
SENP7 conf: confirmation of human SENP7 protease inhibitors; shares compounds with SENP7 block; recombinant SENP7, Z-RLRGG-aminoluciferin luminescence, 40 min; inhibition, % at 12.5 µM; 6,200 tested, 69% active
Casp3 SENP sel: caspase-3 inhibition (SENP selectivity assay); AID 488918; inhibition, % at 12.5 µM; shares compounds with SENP7 block; purified caspase-3, Z-DEVD-aminoluciferin luminescence, 60 min; 6,200 tested, 60% active;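 active means mean inhibition above about 50%, limit read from the data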
Target sequence (P42574 28-227 limits assumed): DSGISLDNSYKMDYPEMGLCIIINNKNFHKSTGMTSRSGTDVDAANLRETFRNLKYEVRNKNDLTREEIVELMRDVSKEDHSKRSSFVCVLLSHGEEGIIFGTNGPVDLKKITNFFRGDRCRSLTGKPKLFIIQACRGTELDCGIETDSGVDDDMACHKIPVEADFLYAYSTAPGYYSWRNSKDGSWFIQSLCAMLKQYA
SENP luc ctr: interferes with luciferase luminescence in SENP counter-screen; Pre-incubated SENP8/Z-RLRGG-aminoluciferin, luciferase luminescence interference; inhibition, % at 12.5 µM; AID 488919; 6,200 tested, 39% active; shares compounds with SENP7 block;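 active means mean inhibition above about 50% when retested at one dose, limit read from the data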
Of the large screens only hits and unclear results are named; the others gave an inactive call (follow-up assays come after a bar, where shown).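 How the source made its calls, unless noted: active means mean inhibition above about 50% in the one-dose retest (limit read from the data); inactive means the rest.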

CCNC(=O)O/N=C(\C)c1sc(-c2ccc(Cl)cc2)nc1C	SENP6 block 92, SENP7 block 91, SENP8 block-2 89 | SENP8 conf 79 | SENP6 conf 79 | SENP7 conf 95 | Casp3 SENP sel 82 | SENP luc ctr 66
NC(=O)C1CCCN(CC(=O)Nc2cc(S(=O)(=O)N3CCOCC3)ccc2N2CCCC2)C1 (stereo unspecified)	none (no result: Platelet DG rel)
CC(C)Cn1c(N)c(C(=O)NCC2CCCO2)c2nc3ccccc3nc21 (stereo unspecified)	SENP6 block 76, SENP8 block-2 76 | SENP8 conf inactive | SENP6 conf inactive | SENP7 conf inactive | Casp3 SENP sel inactive | SENP luc ctr inactive
O=C1CNCc2[nH]c3ccccc3c2N1c1ccccc1	none
CCCCN(C(C)=O)c1c(CC)nc2ccc(C(=O)NCCCN(C)C)cn12	none (no result: SENP6 block, SENP7 block, Platelet DG rel, SENP8 block-2)
COc1ccc(C/C(=N\OC(C)=O)c2ccc(OC)cc2)cc1	SENP6 block 96, SENP7 block 98, SENP8 block-2 91 | SENP8 conf 92 | SENP6 conf 96 | SENP7 conf 102 | Casp3 SENP sel 96 | SENP luc ctr 95
CC(=O)CSc1ccc(-c2nc3ccccc3[nH]2)cn1	SENP6 block 78, SENP7 block 73 | SENP8 conf 70 | SENP6 conf 67 | SENP7 conf 88 | Casp3 SENP sel 86 | SENP luc ctr 72
CCOC(=O)c1sc(NC(=O)Nc2ccccc2F)nc1C	SENP6 block 76.7, SENP7 block 92.8, SENP8 block-2 66.6 | SENP8 conf inactive | SENP6 conf inactive | SENP7 conf 62.0 | Casp3 SENP sel 61.8 | SENP luc ctr inactive
COCCNc1nc(NCc2cccc(OC)c2)c2sc(-c3ccccc3)cc2n1	none (no result: SENP6 block, SENP7 block, Platelet DG rel, SENP8 block-2)
CC12CCC(C(=O)N(CC(O)CN3CCCCCC3)C1=O)C2(C)C (stereo unspecified)	none
CCOC(=O)C1=C(C)NC(=O)NC1c1ccc(OC)c(Cl)c1 (stereo unspecified)	none
Oc1ccccc1-c1csc(-c2ccccc2)n1	SENP6 block 76, SENP7 block 83, SENP8 block-2 71 | SENP8 conf inactive | SENP6 conf 74 | SENP7 conf 92 | Casp3 SENP sel inactive | SENP luc ctr inactive
Cc1ccc(-n2ncc3c2ncn2c(C)nnc32)cc1C	SENP6 block 54 (no result: Platelet DG rel) | SENP8 conf inactive | SENP6 conf inactive | SENP7 conf 73 | Casp3 SENP sel 76 | SENP luc ctr inactive
CCOC(=O)c1c(/N=C/c2cccc([N+](=O)[O-])c2O)sc(C)c1C	none
CC1(C)CC(=O)C=C(c2n[nH]nc2-c2ccc(F)c(F)c2)C1	none (no result: SENP6 block, SENP7 block, Platelet DG rel, SENP8 block-2)
Nc1nc2n(n1)C(c1cccc(Cl)c1)CC(c1ccc(F)cc1)N2 (stereo unspecified)	SENP7 block 64.8 | SENP8 conf inactive | SENP6 conf inactive | SENP7 conf inactive | Casp3 SENP sel inactive | SENP luc ctr inactive
O=C(c1ccc(Cl)cc1)c1ccc(CN2C(=O)c3ccccc3C2=O)o1	none
Nc1ccc2c3c(ccc([N+](=O)[O-])c13)CC2	none (no result: SENP6 block, SENP7 block, Platelet DG rel, SENP8 block-2)
Cc1cc(C)c(C)c(S(=O)(=O)N2CCN(C(=O)CNC(=O)c3ccco3)CC2)c1C	none (no result: Platelet DG rel)
Cc1sc2nc(-c3cccs3)oc(=O)c2c1C	SENP7 block 50.9 | SENP8 conf inactive | SENP6 conf inactive | SENP7 conf 60.3 | Casp3 SENP sel inactive | SENP luc ctr inactive
C=C(C)COc1ccc(-c2ncncc2-c2ccccc2OC)c(O)c1	SENP8 block-2 85 | SENP8 conf inactive | SENP6 conf inactive | SENP7 conf inactive | Casp3 SENP sel inactive | SENP luc ctr inactive
N=c1oc2ccc(Cl)cc2cc1C(=O)Nc1ccc(F)cc1	none
Cc1cccc(-c2nsc(SCC(=O)N3CCCC3)n2)c1	SENP6 block 80.1, SENP7 block 67.2 | SENP8 conf 58.6 | SENP6 conf 65.2 | SENP7 conf 87.2 | Casp3 SENP sel 77.0 | SENP luc ctr 54.9
O=C(O)c1ccccc1COc1ccccc1Cl	none
Cc1ccc(NC(=O)C(=O)c2ccc(C)cc2)cc1	SENP6 block 65, SENP7 block 62, SENP8 block-2 54 | SENP8 conf 59 | SENP6 conf 59 | SENP7 conf 87 | Casp3 SENP sel 60 | SENP luc ctr inactive
CC1/C(=N/O)CC(c2ccccc2)NC1c1ccccc1 (stereo unspecified)	SENP7 block 89 | SENP8 conf inactive | SENP6 conf inactive | SENP7 conf inactive | Casp3 SENP sel inactive | SENP luc ctr inactive
Oc1ccc(-c2csc(-c3cccnc3)n2)cc1O	none
O=C(Nc1ccc(NC(=O)C2CC2)nc1)c1ccccn1	SENP6 block 54.8, SENP7 block 51.7 (no result: Platelet DG rel) | SENP8 conf inactive | SENP6 conf inactive | SENP7 conf 61.4 | Casp3 SENP sel 69.7 | SENP luc ctr inactive
COc1ccc(-n2nnnc2C2(C)CCC(=O)N2Cc2ccccc2)cc1 (stereo unspecified)	none (no result: SENP6 block, SENP7 block, Platelet DG rel, SENP8 block-2)
COc1ccc(OC)c2c(C)cc(N3CCN(C(=O)c4ccc(Cl)cc4)CC3)nc12	SENP6 block 69.2 | SENP8 conf inactive | SENP6 conf inactive | SENP7 conf inactive | Casp3 SENP sel inactive | SENP luc ctr inactive
O=c1cc(-c2ccc(O)cc2)oc2ccc(O)cc12	SENP6 block 51 | SENP8 conf inactive | SENP6 conf inactive | SENP7 conf 61 | Casp3 SENP sel inactive | SENP luc ctr inactive
CSc1ccc(/C=N/NC(=O)c2sccc2C)cc1	SENP6 block 94.3, SENP7 block 100.4, SENP8 block-2 92.3 | SENP8 conf inactive | SENP6 conf 60.6 | SENP7 conf 101.3 | Casp3 SENP sel 62.8 | SENP luc ctr inactive
O=C(CCN1C(=O)/C(=C/c2ccccc2Cl)SC1=S)N1CCCC1	none
O=C(/C=C/c1ccccc1)Nc1cccc(C(=O)O)c1	SENP6 block 98.7, SENP7 block 99.6, SENP8 block-2 96.6 | SENP8 conf inactive | SENP6 conf 98.9 | SENP7 conf 103.1 | Casp3 SENP sel 95.3 | SENP luc ctr 98.0
CSc1cccc(NC(=O)/C=C/c2ccccc2)c1	SENP6 block 50.6 | SENP8 conf 57.1 | SENP6 conf 53.9 | SENP7 conf 81.4 | Casp3 SENP sel inactive | SENP luc ctr 65.4
Cc1ccc2[nH]c(=O)c(COC(=O)C3CCCCC3)cc2c1	none
